Compound activity as filed in PubChem BioAssay.
HSF1 activator: increases HSF-1 driven luciferase reporter signal. NIH3T3-HGL HSF-1 luciferase reporter, MG132, 8 h; 100% = twice DMSO control signal. activation, % at 9 µM. hit rate 1.7% among 300,000. AID 504408;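 active means mean replicate activation of at least 50% with a set share of replicates each reaching 50%; inconclusive means only one of those two conditions met; inactive means mean below 50% and too few replicates reaching it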;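 further: 0% = median of the neutral control wells and 100% = twice that signal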
Mdm2 ligase inh: inhibitors of human Mdm2 E3 ubiquitin ligase | signal enhancement, % at 5 µM | AID 1230 | hit rate 0.11% among 210,000 | Q00987 | cell-based MDM2 ubiquitination luciferase reporter, 2 h; 0 = plate control, 100 = twice control, blank-subtracted;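 active means signal enhancement of 30% or more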;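 further: luminescence tracks abundance of the self-degrading MDM2-luciferase fusion protein; higher signal means inhibition of MDM2 E3 ligase activity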
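Material: Stable MDM2–luciferase fusion reporter cells | Amount: 2000 cells seeded into each well | Dosing: One concentration, 5 µM, with 0.2% DMSO | Incubation: 4 h cell settling then 2 h compound exposure, 37 °C | Measured by: Luciferase luminescence | Read-out basis: % enhancement relative to plate controls after blank subtraction | Benchmarks: Control and blank well means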
HSV replic up: increases HSV replication in cells; HSV replication augmentation in cells, fold increase; maximum fold increase; hit rate 0.005% among 220,000; in the data active means maximum fold increase above about 1.5; inconclusive means no clear call, values can overlap the other calls; tested in PC3 cells
HSF1 inhib: HSF1 inhibition; hit rate 0.77% among 300,000; NIH3T3-HGL HSE-luciferase, MG132-induced, luminescence 8 h; stronger effect = lower value; AID 2098; activity change, negative = inhibition, % at 7.5 µM (by protocol);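 active means more than half of replicate wells show activity change below -50%, luminescence cut by over half; inconclusive means some wells, but at most half, below -50%; inactive means no replicate well below -50%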;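 further: luciferase reports HSF-1 transcriptional activity via heat shock element; 0% = median of DMSO wells and -100% = zero luminescence signal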
Hsp70 activator: transcriptional activators of Hsp70; HeLa Hsp70 promoter luciferase reporter, luminescence; scaled: vehicle 0, proteasome-inhibitor control 100%; hit rate 0.04% among 200,000; activation, % at 10 µM;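 active means activation above the mean across all tested compounds plus 3 SD, cutoff set per campaign, cut at about 5.5% in these data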;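 further: 100% = MG132 at 30 µM as the positive control and 0% = DMSO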
Rad51 HR inh: Rad51 (human) homologous recombination inhibition. AID 1385. inhibition, % at 10 µM. Q06609. hRad51 DNA strand exchange, fluorescence dequenching. hit rate 0.085% among 200,000;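 active means inhibition above 40% at the single screening dose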;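 further: 0% = DMSO control wells and 100% = blanks with heterologous ssDNA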
Target sequence (Q06609 whole entry, looked up): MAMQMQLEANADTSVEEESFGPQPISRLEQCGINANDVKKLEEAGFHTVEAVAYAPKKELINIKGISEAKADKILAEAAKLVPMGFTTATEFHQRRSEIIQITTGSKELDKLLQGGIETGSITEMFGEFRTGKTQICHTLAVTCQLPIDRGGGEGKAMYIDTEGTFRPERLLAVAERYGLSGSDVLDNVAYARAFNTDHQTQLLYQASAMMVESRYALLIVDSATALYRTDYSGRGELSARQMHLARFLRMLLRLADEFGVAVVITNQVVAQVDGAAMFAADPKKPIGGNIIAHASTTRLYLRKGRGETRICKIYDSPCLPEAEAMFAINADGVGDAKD
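Material: human Rad51–ssDNA filaments; Probe or stimulus: labelled 47-mer dsDNA for strand exchange; Doses: single 10 µM dose; Incubation: 37 °C 15-min filament assembly, 30-min compound preincubation, 15-min exchange; Technique: FRET fluorescence dequenching, excitation 485 nm, emission 520 nm; Measure: Fluorescence-based percent inhibition, control- and blank-normalised; Benchmarks: plate control and blank wells.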
* hit, by the source's call; i = inactive; u = inconclusive; x = no result shown. An excerpt weighted towards active compounds, which were near 2.6% of everything screened.

SMILES | HSF1 activator | Mdm2 ligase inh | HSV replic up | HSF1 inhib | Hsp70 activator | Rad51 HR inh
NCCCCCc1nnc(SCC(=O)Nc2cccc(Cl)c2)o1 | 0 | 5 | i | -4 | 0 | -8
O=C(/C=C/c1ccccc1Cl)Nc1cccc(S(=O)(=O)NC2=NCCCCC2)c1 | 41 | 15 | i | 20 | 0 | x
Cc1cccc(S(=O)(=O)Nc2cccc3c2C(=O)c2ccccc2-3)c1 | -2 | -5 | 4.1* | -1 | 0 | -25
O=C(O)CN=CC1=C(O)CC(c2ccccc2)CC1=O (configuration not stated) | 7 | x | x | -3 | x | x
O=C(COC(=O)c1ccccc1C(=O)c1ccc(Cl)cc1)NCCc1ccccc1 | 6 | -5 | i | 2 | 0 | -6
CC(=O)Nc1ccc(S(=O)(=O)N(C)CC(=O)OCC(=O)N2CCc3ccccc32)cc1 | 2 | 47* | x | -1 | 0 | x
COc1ccccc1N1CCN(/N=C/C(Cl)=C/c2ccccc2)CC1 | 55* | -12 | i | 19 | x | x
CCc1cc(C(=O)NCC(C)(C)N2CCOCC2)sc1C | -76 | x | x | -68* | x | x
CCc1c(C(=O)N/N=C/c2ccco2)nnn1-c1nonc1N | 3 | x | x | -5 | x | x
Cc1cccc(CSc2cn(CC(=O)N3CCOCC3)c3ccccc23)c1 | 76* | -13 | i | 46 | 0 | -3
CCOc1ccccc1C(=O)Nc1nnc(COC)s1 | -13 | 14 | i | 2 | 0 | -6
CCOc1ccc(NC(=O)C(C)Sc2nnnn2C)cc1 (configuration not stated) | -3 | -4 | i | -4 | 0 | 4
C=CCn1c(O)c(N=NC(=O)OC(C)(C)C)c2ccccc21 | -11 | -9 | i | 5 | 0 | 2
CC12CCC(C(=O)OC3CCCCC3)(OC1=O)C2(C)C (configuration not stated) | -15 | x | x | -5 | x | x
C=CCc1cccc(/C=N/n2cnnc2)c1O | 11 | 5 | i | 5 | 0 | -8
COc1ccc(-c2cc3nc4n(c(=O)c3s2)CCC4)cc1 | 14 | -82 | i | -5 | -1 | 4
c1ccc(N2CCN(c3nc4cc5c(cc4s3)OCO5)CC2)cc1 | 72* | -42 | i | 48 | 0 | -2
CCc1[nH]nc2c1C(c1ccsc1)C(C#N)=C(N)O2 (configuration not stated) | 53* | 0 | i | 16 | 0 | -4
CCc1ccn2cc(-c3cc(-c4ccccc4)no3)nc2c1 | -74 | -88 | i | -69* | x | 10
Cc1oc2c(C)c(O)ccc2c(=O)c1-c1cnn(-c2ccccc2)c1 | 3 | -10 | i | 0 | 0 | -8
COc1cccc(C(=O)NNC(=S)NC2CCCCC2)c1 | 28 | -5 | i | 10 | 0 | -3
N=c1ccn2c(n1)OC1C(O)C(CO)OC12 (configuration not stated) | 6 | -12 | i | 6 | x | -6
Cc1cc(NC(=O)CSc2nc3c(sc4ccccc43)c(=O)n2CCCN2CCOCC2)n[nH]1 | 64* | -24 | i | 41 | 0 | -4
Fc1cccc(Cl)c1/C=N/n1c(-c2cccnc2)n[nH]c1=S | -11 | 45* | i | -3 | 0 | 3
CCOc1ccc(N2CC(=O)SC2=S)cc1 | 4 | -12 | i | -3 | 0 | -8
SMILES | HSF1 activator | Mdm2 ligase inh | HSV replic up | HSF1 inhib | Hsp70 activator | Rad51 HR inh
COc1ccc(NC(=O)CSc2c3c(nc4ccccc24)CCCC3)c(OC)c1 | 70* | -4 | i | 63 | 0 | 19
CCc1nnc(NC(=O)CCC(=O)N2CCC(Cc3ccccc3)CC2)s1 | 4 | x | x | -7 | x | x
COCCN(C(=O)COC(=O)/C=C/c1cccs1)c1c(N)n(Cc2ccccc2)c(=O)[nH]c1=O | 3 | x | x | -2 | x | x
COc1ccc(Cn2nnnc2CN2CCc3ccccc3C2)cc1 | -69 | -46 | i | -61* | 0 | -6
CCOC(=O)N1CCC(N2C(=O)c3ccccc3C2Nc2cc(C(=O)OC)cc(C(=O)OC)c2)CC1 (configuration not stated) | -82 | -9 | i | -78* | 0 | 4
Cc1ccc(-c2cnn(-c3cccc(C(F)(F)F)c3)c2N)cc1 | 53* | -2 | i | 18 | 0 | -3
CCOc1ccc(Nc2nnc(SCc3nc4ccccc4c(=O)[nH]3)s2)cc1 | -5 | x | i | -1 | x | -16
COc1ccc(S(=O)(=O)N2CCOC23CCN(S(=O)(=O)c2cc(C)ccc2OC)CC3)cc1 | -8 | x | x | 2 | x | x
O=c1[nH]c(C2CCN(S(=O)(=O)c3cccc([N+](=O)[O-])c3)CC2)nc2c1nnn2Cc1ccccc1 | 61* | x | x | 27 | x | x
COc1ccc(N=C2C(=Nc3ccc(OC)cc3)N(c3ccc(OC)cc3)C(=S)N2C(=O)c2ccc(OC)cc2)cc1 | 65* | 6 | i | 24 | 0 | -2
COc1ccc(NC(=O)C2CCCN2C(=O)OC(C)(C)C)cc1 (configuration not stated) | -2 | -3 | i | -4 | 0 | 1
CC(COc1ccccc1Cc1ccccc1)N1CCCCC1 (configuration not stated) | 7 | x | i | 12 | x | 2
CCSc1nc2ccccc2n1C(=O)/C=C\c1ccc(OC)c(OC)c1 | -10 | 43* | i | -21 | 0 | -14
O=c1c(-c2ccccc2)c1-c1ccccc1 | -3 | x | i | 13 | 0 | -6
COC(=O)c1cnc(SCc2ccc(Cl)cc2)n1C | 69* | -6 | i | 52 | 0 | 1
c1ccc(N2CCOCCOCCOCCOCC2)cc1 | 1 | -7 | i | -10 | x | -3
CC(C)C[C@@H](CC#N)N1CCN(CCc2ccccc2)CCC1=O | -36 | x | x | -22 | x | x
O=C(Nc1cccc(O)c1)c1cccc(NC(=O)c2cccs2)c1 | -1 | x | x | -1 | x | x
O=C(/C=C/c1ccco1)Nc1ccc(C(=O)N2CCOCC2)cc1 | -6 | 11 | i | -1 | 0 | 5
OC12CCCCC1C(c1ccc3c(c1)OCO3)N(Cc1ccc(F)cc1)CC2 (configuration not stated) | 54* | -5 | i | 23 | 0 | 6
CC1CCN(c2nc3ccc(C(=O)N4CCN(Cc5ccc6c(c5)OCO6)CC4)cc3s2)CC1 | -56 | -25 | x | -45 | 0 | x
O=C(COc1ccc(/C=C\[N+](=O)[O-])cc1)N1CCOCC1 | 181* | 2 | i | 155 | 1 | -1
Cc1ccc(C2(c3noc(CN4CCC(c5ccncc5)CC4)n3)CCCC2)cc1 | 2 | -16 | i | -4 | 0 | -7
CCn1nc(C)c(/C=N/NC(=O)c2c[nH]c3ccccc23)c1C | -76 | -4 | i | -70* | 0 | 8
ON=C1c2ccccc2-c2ccccc21 | 57* | x | x | 20 | x | x
O=C(/C=C/Nc1ccc(F)cc1Br)c1ccccc1 | -71 | -86 | i | -66* | 0 | 4
C/C(=N\n1nnnc1Nc1ccccc1)c1ccc(N)cc1 | 117* | -2 | i | 72 | 0 | -6
CCOc1cccc(-c2c(C(=O)N/N=C/c3ccc(C)o3)nnn2-c2nonc2N)c1 | -74 | x | x | -68* | x | x
